We go through 4 compounds from ChEMBL document CHEMBL4354845, “Discovery and Structure-Activity Relationships of Nociceptin Receptor Partial Agonists That Afford Symptom Ablation in Parkinson's Disease Models” (J Med Chem, 2020).

The source made the active and inactive calls. The rule behind the calls is not given here. A value given as a limit tells only on which side of the number the result lay.

Data set [1] can be described thus: Half life in Sprague-Dawley rat plasma at 3 mg/kg, sc measured upto 8 hrs by LC-MS/MS analysis. The format is ADME, organism-based. The essentials: (§1)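 Male Sprague-Dawley rats (250–300 g) given a single s.c. dose of 3 mg/kg (2 mL/kg) as a 1.5 mg/ml solution in 5% dimethylacetamide/95% of 30% SBECD. Plasma (K2-EDTA) and brain collected at 0.5, 1, 2, 4 and 8 h. Brain homogenised 1:4 w/v in water. Terfenadine internal standard, positive-ion ESI LC-MS/MS. Noncompartmental analysis, linear trapezoidal AUC to 8 h. Brain values are total.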

Data set [2] in a line: Cmax in Sprague-Dawley rat plasma at 3 mg/kg, sc measured upto 8 hrs by LC-MS/MS analysis. Format: ADME, organism-based. Also on record: dose 3 mg/kg, route subcutaneous. The essentials:
as §1

Data set [3] can be described thus: AUClast in Sprague-Dawley rat plasma at 3 mg/kg, sc measured upto 8 hrs by LC-MS/MS analysis. Also on record: dose 3 mg/kg, time < 8 hr, route subcutaneous. The format is ADME, organism-based. The essentials: as §1
A short description of data set [4]: Stability in rat liver microsomes assessed as half life at 1 uM incubated for 60 mins by LC-MS/MS analysis. Format: ADME, Microsome. The essentials:
(§2)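 Compound at 1 µM incubated at 37°C with liver microsomes in 100 mM potassium phosphate pH 7.4 and 5 mM MgCl2. Reaction started with 1 mM NADPH, sampled at 30, 45 and 60 min and quenched with acetonitrile/0.1% formic acid. Parent loss measured by LC-MS against t=0 with propranolol internal standard. Half-life from single-phase exponential fit, in duplicate.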

Data set [5] has as its system Rattus norvegicus. Put plainly: Anti-parkinson's disease activity in 6-OHDA-induced hemi-lesioned Sprague-Dawley rat model of Parkinson's disease assessed as reduction in immobility time at 0.01 to 1 mg/kg, ip administered for 3 days and measured after 20 mins of compound administration by bar test. Format: functional, organism-based. The essentials: (§3)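 Rats received unilateral 6-OHDA (8 µg freebase) into the medial forebrain bundle and were enrolled if they made >7 ipsilateral turns/min after D-amphetamine 5 mg/kg i.p. They were trained to reproducible performance, then given acute i.p. doses or vehicle (saline + 5% Tween 80, 1% DMSO) with 3-day washouts. Contralateral paw scored at 20 and 90 min in bar and drag tests. Rotarod started at 5 rpm, rising 5 rpm/180 s, expressed as % of control. Analysis by two-way ANOVA with Bonferroni.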

Data set [6] relates to Rattus norvegicus. Put plainly: Anti-parkinson's disease activity in 6-OHDA-induced hemi-lesioned Sprague-Dawley rat model of Parkinson's disease assessed as increase in time spent on rotarod at 0.01 to 1 mg/kg, ip administered for 3 days and measured after 20 mins of compound administration by rotarod test. The format is functional, organism-based. The essentials: as §3

A short description of data set [7]: Tmax in Sprague-Dawley rat brain at 3 mg/kg, sc measured upto 8 hrs by LC-MS/MS analysis. The format is ADME, organism-based. The essentials: as §1
Data set [8] is described as follows: Apparent permeability across basolateral to apical side in human Caco2 cells by HPLC-MS/MS analysis. The format is ADME, cell-based. As to conditions: Caco-2. The essentials:
(§4)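 Caco-2 monolayers, two-way permeability (apical→basolateral and basolateral→apical), compound monitored by HPLC/MS/MS and reported as Papp (10^-6 cm/s). Papp >1.0x10^-6 cm/s with efflux ratio <3 classed as high permeability/no efflux.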

The test system of data set [9] is Rattus norvegicus. The data set can be described thus: Anti-parkinson's disease activity in Sprague-Dawley rat model of L-DOPA-induced dyskinesia at 0.1 to 3 mg/kg, ip administered for 3 days. The format is functional, organism-based.
Data set [10] is described as follows: Half life in Sprague-Dawley rat brain at 3 mg/kg, sc measured upto 8 hrs by LC-MS/MS analysis. Format: ADME, organism-based. The essentials: as §1
A short description of data set [11]: Stability in human liver microsomes assessed as half life at 1 uM incubated for 60 mins by LC-MS/MS analysis. Format: ADME, Microsome. The essentials: as §2
A short description of data set [12]: Apparent permeability across basolateral to apical side in dog MDCK-MDR1 cells by HPLC-MS/MS analysis. Format: ADME, cell-based, Canis lupus familiaris. The essentials: (§5)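 MDR1-MDCK monolayers, bidirectional permeability (A→B and B→A), compound quantified by HPLC/MS/MS and expressed as Papp (10^-6 cm/s). Efflux ratio B–A/A–B. High BBB permeability taken as Papp A–B >3.0 with efflux ratio <3; efflux ratio >3 counted as high efflux.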

A short description of data set [13]: Cmax in Sprague-Dawley rat brain at 3 mg/kg, sc measured upto 8 hrs by LC-MS/MS analysis. Format: ADME, organism-based. Also on record: dose 3 mg/kg, route subcutaneous. The essentials:
as §1

Data set [14] in a line: Apparent permeability across apical to basolateral side in dog MDCK-MDR1 cells by HPLC-MS/MS analysis. Format: ADME, cell-based, Canis lupus familiaris. The essentials:
as §5

The nature of data set [15]: Apparent permeability across apical to basolateral side in human Caco2 cells by HPLC-MS/MS analysis. Format: ADME, cell-based. As to conditions: Caco-2. The essentials: as §4
For data set [16], the system named is Rattus norvegicus. Put plainly: Anti-parkinson's disease activity in 6-OHDA-induced hemi-lesioned Sprague-Dawley rat model of Parkinson's disease assessed as increase in stepping activity at 0.01 to 1 mg/kg, ip administered for 3 days and measured after 90 mins of compound administration by drag test. The format is functional, organism-based. The essentials:
as §3

A short description of data set [17]: Tmax in Sprague-Dawley rat plasma at 3 mg/kg, sc measured upto 8 hrs by LC-MS/MS analysis. Format: ADME, organism-based. The essentials: as §1
The nature of data set [18]: AUClast in Sprague-Dawley rat brain at 3 mg/kg, sc measured upto 8 hrs by LC-MS/MS analysis. The format is ADME, organism-based. Also on record: time < 8 hr, dose 3 mg/kg, route subcutaneous. The essentials:
as §1

For data set [19], the system named is Rattus norvegicus. Put plainly: Anti-parkinson's disease activity in Sprague-Dawley rat model of L-DOPA-induced dyskinesia at 0.01 to 1 mg/kg, ip administered for 3 days. Format: functional, organism-based.
Data set [20] is described as follows: Stability in mouse liver microsomes assessed as half life at 1 uM incubated for 60 mins by LC-MS/MS analysis. Format: ADME, Microsome. The essentials: as §2
Data set [21] has as its system Rattus norvegicus. Put plainly: Anti-parkinson's disease activity in 6-OHDA-induced hemi-lesioned Sprague-Dawley rat model of Parkinson's disease assessed as increase in time spent on rotarod at 0.1 to 3 mg/kg, ip administered for 3 days and measured after 20 mins of compound administration by rotarod test. The format is functional. The essentials:
as §3

Data set [22] concerns Rattus norvegicus. Put plainly: Anti-parkinson's disease activity in 6-OHDA-induced hemi-lesioned Sprague-Dawley rat model of Parkinson's disease assessed as reduction in immobility time at 0.1 to 3 mg/kg, ip administered for 3 days and measured after 20 mins of compound administration by bar test. Also on record: scale not given: the % may be the effect or the level left. Format: functional. The essentials:
as §3

The subject of data set [23] is Rattus norvegicus. Put plainly: Anti-parkinson's disease activity in 6-OHDA-induced hemi-lesioned Sprague-Dawley rat model of Parkinson's disease assessed as increase in stepping activity at 0.1 to 3 mg/kg, ip administered for 3 days and measured after 90 mins of compound administration by drag test. Format: functional, organism-based. The essentials:
as §3

Take `CC(C)[C@H]1CC[C@@H](N2CCC(n3cc(CN)c4ccccc43)CC2)CC1`: the half-life in [1] is 2.61 h; in [10], 10.8 h. In addition, the maximum concentration (Cmax) in [2] worked out at 529 nM; in data set [13], 956 nM. For the same compound, the AUC(0-t) at 8 h amounted to 1 µM·h in [3] and 6.13 µM·h in [18]. In addition, the half-life at 1 µM in [4] and in data set [11] was greater than 1 h each time. Besides, the result in data set [5], in [6] and in data set [16] was Active. The results for the Tmax in data set [7] and in data set [17] were 4 h and 0.5 h, respectively. The Papp B→A was found to be 4.92 ×10⁻⁶ cm/s in data set [8] and 14.4 ×10⁻⁶ cm/s in [12]. In addition, the result in [9] and in [19] was inactive. Moreover, the results for the Papp A→B in [14] and in [15] were 0.34 ×10⁻⁶ cm/s and 4.64 ×10⁻⁶ cm/s, respectively.

Regarding `CC(C)[C@H]1CC[C@@H](N2CCC(n3cc(CCN)c4ccccc43)CC2)CC1.Cl.Cl`, in data set [20], the half-life at 1 µM is greater than 1 h. For the same compound, the results for the basolateral-to-apical permeability (Papp B→A) in data set [8] and in data set [12] were 6.49 ×10⁻⁶ cm/s and 22.1 ×10⁻⁶ cm/s, respectively. For the same compound, the results for the apparent permeability from apical to basolateral (Papp A→B) in data set [14] and in [15] were 0.6 ×10⁻⁶ cm/s and 4.36 ×10⁻⁶ cm/s, respectively.

As for `CC(C)[C@H]1CC[C@@H](N2CCC(N3CCc4ccccc43)CC2)CC1`, the half-life is 2.13 h in data set [1] and 2.71 h in data set [10]. Further, the maximum concentration (Cmax) turned out to be 456 nM in data set [2] and 3070 nM in data set [13]. The area under the curve AUC(0-t) at 8 h in data set [3] is 1.25 µM·h; in data set [18], 6.7 µM·h. Besides, the half-life at 1 µM in data set [20] was 0.0467 h. Besides, the result in [5], in data set [6] and in data set [16] was Active. For the same compound, the time to peak (Tmax) in [7] and in data set [17] was 0.5 h in each case. The results for the Papp B→A in [8] and in data set [12] were 25 ×10⁻⁶ cm/s and 33.8 ×10⁻⁶ cm/s, respectively. For the same compound, the result in [9] and in [19] was inactive. Moreover, the apical-to-basolateral permeability (Papp A→B) in data set [14] was 26.8 ×10⁻⁶ cm/s; in data set [15], 30 ×10⁻⁶ cm/s.

Regarding `CC(C)[C@H]1CC[C@@H](N2CCC(n3ccc4ccccc43)CC2)CC1`, the half-life is 2.19 h in data set [1] and 2.43 h in data set [10]. Also, the Cmax in [2] came to 626 nM; in data set [13] it was 4170 nM. Besides, the exposure AUC(0-t) at 8 h in data set [3] stood at 1.96 µM·h; in data set [18], 10.1 µM·h. In addition, the half-life at 1 µM in [4] turned out to be 0.0967 h; in data set [11], 0.0883 h. Further, the Tmax in data set [7] was 0.5 h; in data set [17], 1 h. Further, the results for the basolateral-to-apical permeability (Papp B→A) in data set [8] and in [12] were 19.1 ×10⁻⁶ cm/s and 15.2 ×10⁻⁶ cm/s, respectively. Further, the result in data set [9] and in data set [19] was inactive. The Activity in data set [21] is given as 20%; in data set [22], 25%. Besides, the apical-to-basolateral permeability (Papp A→B) in [14] amounted to 28.8 ×10⁻⁶ cm/s; in data set [15], 24 ×10⁻⁶ cm/s. Also, the result in data set [23] was Active.
